# The source made the active and inactive calls. The rule behind the calls is not given here.
# Columns and labels:
# Substance-P receptor [1] = molecular target: T1, Substance-P receptor (Homo sapiens, UniProt P25103); test: Agonist activity at human NK1 receptor expressed in CHO-K1 cells at 10^-4 M after 30 mins by aequorin luminescence assay; format: functional, cell-based
# How it was run: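 CHO-K1 cells stably expressing human NK1R and transfected with apoaequorin; loaded 4 h with 5 μM coelenterazine h in BSA-medium, diluted 10-fold, further 30 min. Compound added to wells; cells (2.5 × 10^4) injected, light read every second for 30 s, then 10 nM ATP injected as positive control and read 10 s more. Duplicates; expressed as % of luminescence at 10^-4 M SP.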
# Substance-P receptor [2] = molecular target: T1, Substance-P receptor; test: Antagonist activity at human NK1 receptor expressed in CHO-K1 cells assessed as inhibition of substance P-induced calcium-dependent aequorine luminescence; format: functional, cell-based; details: read-out: pA2 (converted)
# How it was run: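 Aequorin-expressing CHO-K1/hNK1 cells charged 4 h with 5 μM coelenterazine h, then diluted and held 30 min. SP series 10^-11 to 10^-4 M combined with test compound at 10^-8 to 10^-4 M; cell injection started 30 s luminescence read, then 10 nM ATP control.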
# Substance-P receptor [3] = molecular target: T1, Substance-P receptor; test: Displacement of [3H]SP from human recombinant NK1 receptor expressed in CHO cells after 20 mins by liquid scintillation counting; format: cell-based
# How it was run: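 Crude membranes from hNK1/CHO cells; 20 µg incubated with 0.4 nM [3H]SP and six test concentrations in duplicate, 50 mM Tris pH 7.4 with 5 mM MgCl2, bacitracin, bestatin, captopril, PMSF; 25 °C, 20 min. Nonspecific binding with 10 µM SP. Filtration on PEI-soaked GF/B, scintillation counting; IC50 by nonlinear regression, Ki by Cheng–Prusoff; three independent experiments, mean ± SEM.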
# Substance-P receptor [4] = molecular target: T1, Substance-P receptor; test: Antagonist activity at NK1 receptor; format: functional
# T1 sequence (P25103 whole entry): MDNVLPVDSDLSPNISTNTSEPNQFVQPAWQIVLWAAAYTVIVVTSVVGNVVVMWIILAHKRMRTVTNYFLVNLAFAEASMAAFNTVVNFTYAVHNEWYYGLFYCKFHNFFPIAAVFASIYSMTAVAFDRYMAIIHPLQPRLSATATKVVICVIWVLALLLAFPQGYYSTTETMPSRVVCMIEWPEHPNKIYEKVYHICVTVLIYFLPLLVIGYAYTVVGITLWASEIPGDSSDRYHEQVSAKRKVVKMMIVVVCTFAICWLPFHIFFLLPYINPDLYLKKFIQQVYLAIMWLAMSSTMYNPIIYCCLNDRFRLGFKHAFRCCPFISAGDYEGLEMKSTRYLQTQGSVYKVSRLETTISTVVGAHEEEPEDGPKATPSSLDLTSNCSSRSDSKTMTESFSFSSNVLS
Activity (Substance-P receptor [1]),Kb (Substance-P receptor [2]) [nM],Ki (Substance-P receptor [3]) [nM],IC50 (Substance-P receptor [4]) [nM],Compound
inactive,31.6,32,,CC(=O)N1Cc2ccccc2C[C@H]1C(=O)N(C)Cc1cc(C(F)(F)F)cc(C(F)(F)F)c1
inactive,,,,CC(=O)N1Cc2[nH]c3ccccc3c2C[C@@H]1C(=O)N(C)Cc1cc(C(F)(F)F)cc(C(F)(F)F)c1
,,,25,O=C1O[C@@H](Cc2c[nH]c3ccccc23)C(=O)N1Cc1cc(C(F)(F)F)cc(C(F)(F)F)c1
inactive,631,387,,CC(=O)N[C@H]1Cc2ccccc2CN(CC(=O)NCc2cc(C(F)(F)F)cc(C(F)(F)F)c2)C1=O
inactive,,,,CC(=O)N1Cc2[nH]c3ccccc3c2C[C@H]1C(=O)N(C)Cc1cc(C(F)(F)F)cc(C(F)(F)F)c1
inactive,,,,CC(=O)N[C@@H]1Cc2ccccc2[C@@H](c2ccccc2)N(CC(=O)N(C)Cc2cc(C(F)(F)F)cc(C(F)(F)F)c2)C1=O
inactive,,,,CC(=O)N[C@H]1Cc2c([nH]c3ccccc23)CN(Cc2cc(C(F)(F)F)cc(C(F)(F)F)c2)C1=O
inactive,,,,CC(=O)N1Cc2ccccc2C[C@H]1C(=O)NCc1cc(C(F)(F)F)cc(C(F)(F)F)c1
inactive,,,,CC(=O)N[C@H]1Cc2c([nH]c3ccccc23)CN(CC(=O)N(C)Cc2cc(C(F)(F)F)cc(C(F)(F)F)c2)C1=O
inactive,,,,CC(=O)N[C@H]1Cc2ccccc2[C@@H](c2ccccc2)N(CC(=O)N(C)Cc2cc(C(F)(F)F)cc(C(F)(F)F)c2)C1=O
inactive,,,,CC(=O)N[C@H]1Cc2ccccc2[C@@H](c2ccccc2)N(CC(=O)NCc2cc(C(F)(F)F)cc(C(F)(F)F)c2)C1=O
inactive,,,,CC(=O)N[C@@H]1Cc2c([nH]c3ccccc23)CN(CC(=O)N(C)Cc2cc(C(F)(F)F)cc(C(F)(F)F)c2)C1=O

Compound,Activity (Substance-P receptor [1]),Kb (Substance-P receptor [2]) [nM],Ki (Substance-P receptor [3]) [nM],IC50 (Substance-P receptor [4]) [nM]
CC(=O)N[C@H]1Cc2ccccc2CN(CC(=O)N(C)Cc2cc(C(F)(F)F)cc(C(F)(F)F)c2)C1=O,inactive,3.98,27,

# Reference: ChEMBL document CHEMBL1781883, “Design of novel neurokinin 1 receptor antagonists based on conformationally constrained aromatic amino acids and discovery of a potent chimeric opioid agonist-neurokinin 1 receptor antagonist” (J Med Chem, 2011)
